In ChEMBL document CHEMBL1772954, “Antifungal, cytotoxic and SAR studies of a series of N-alkyl, N-aryl and N-alkylphenyl-1,4-pyrrolediones and related compounds” (Bioorg Med Chem, 2011):
Converted amounts (≈) assume the structure as drawn.

Experiments:
MCF7 = assay: Cytotoxicity against human MCF7 cells assessed as cell growth after 2 days by sulforhodamine B assay; type: functional; details: MCF7, 48 h
Outline: (§1)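 NCI cell lines were run by the Monks method: cells were plated with compounds from DMSO stocks and incubated 2 days at 37 °C in 5% CO2, in duplicate. Cells were fixed with cold TCA, stained with 0.4% SRB, and the bound dye was solubilized in 10 mM tris-base and read at 515 nm. The zero-day control was subtracted, and GI50 was taken from the curves.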

NCI-H460 = assay: Cytotoxicity against human H460 cells assessed as cell growth after 2 days by sulforhodamine B assay; type: functional; details: NCI-H460, 48 h; outline: as §1
SF-268 = assay: Cytotoxicity against human SF268 cells assessed as cell growth after 2 days by sulforhodamine B assay; type: functional; details: SF-268, 48 h; outline: as §1
[1] = Cytotoxicity against human erythrocytes assessed as hemolysis by spectrometric analysis; type: cell-based, Erythrocyte
Outline: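 Human heparinized red blood cells were washed in PBS at pH 7.0 and suspended at 4% in sterile 5% glucose. Compounds from DMSO stocks were diluted in 5% glucose to final concentrations of 250 to 0.24 µg/ml and incubated with the cells at 37 °C. Released hemoglobin was read at 540 nm. HC50 is the concentration giving 50% lysis relative to the drug-free value.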

Candida albicans = assay: Antifungal activity against Candida albicans ATCC 10213; type: functional
Outline: (§2)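 CLSI M27-A3 broth microdilution in RPMI-1640 buffered to pH 7.0 with MOPS. Inoculum 1-5 × 10^3 CFU/mL. Compound twofold dilutions from 250 to 0.24 µg/ml, final DMSO <1%. Incubated at 35 °C in a moist, dark chamber and read at 48 h. MIC is the lowest concentration giving total growth inhibition. For MFC, 5 µL from clear wells was plated in duplicate on SDA; MFC is the lowest concentration with no growth.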

Candida tropicalis = assay: Antifungal activity against Candida tropicalis C 131 2000; type: functional; outline: as §2
Saccharomyces cerevisiae = assay: Antifungal activity against Saccharomyces cerevisiae ATCC 9763; type: functional; outline: as §2
Cryptococcus neoformans = assay: Antifungal activity against Cryptococcus neoformans ATCC 32264; type: functional; outline: as §2
Aspergillus fumigatus = assay: Antifungal activity against Aspergillus fumigatus ATCC 26934; type: functional
Outline: (§3)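 Broth microdilution per CLSI M38-A2 in RPMI-1640 with MOPS at pH 7.0. Inoculum 1-5 × 10^3 CFU/mL, with twofold compound dilutions spanning 250-0.24 µg/ml (final DMSO <1%). Plates incubated at 35 °C, moist and dark, and read when the control fungus had grown. MIC is total growth inhibition. MFC comes from subculturing clear wells in duplicate onto SDA.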

Aspergillus flavus = assay: Antifungal activity against Aspergillus flavus ATCC 9170; type: functional; outline: as §3
Aspergillus niger = assay: Antifungal activity against Aspergillus niger ATCC 9029; type: functional; outline: as §3
Nannizzia gypsea = assay: Antifungal activity against Microsporum gypseum C 115 2000; type: functional
Outline: (§4)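 Dermatophytes tested by CLSI M38-A2 microdilution in MOPS-buffered RPMI-1640 at pH 7.0. Inoculum 1-5 × 10^3 CFU/mL; compounds 250 to 0.24 µg/ml in twofold steps, final DMSO <1%. Incubated at 28 °C in a moist, dark chamber and read according to control growth. MIC is the lowest concentration with complete inhibition. MFC is the lowest concentration with no growth after duplicate subculture on SDA.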

Trichophyton rubrum = assay: Antifungal activity against Trichophyton rubrum C 113 2000; type: functional; outline: as §4
[2] = tested on: Trichophyton mentagrophytes; assay: Antifungal activity against Trichophyton mentagrophytes ATCC 9972; type: functional; outline: as §4

SMILES | GI50 (MCF7) [µg/mL] | GI50 (NCI-H460) [µg/mL] | GI50 (SF-268) [µg/mL] | HC50 [1] [µg/mL] | MFC (Candida albicans) [µg/mL] | MIC (Candida albicans) [µg/mL] | MFC (Candida tropicalis) [µg/mL] | MIC (Candida tropicalis) [µg/mL] | MFC (Saccharomyces cerevisiae) [µg/mL] | MIC (Saccharomyces cerevisiae) [µg/mL] | MFC (Cryptococcus neoformans) [µg/mL] | MIC (Cryptococcus neoformans) [µg/mL] | MFC (Aspergillus fumigatus) [µg/mL] | MIC (Aspergillus fumigatus) [µg/mL] | MFC (Aspergillus flavus) [µg/mL] | MIC (Aspergillus flavus) [µg/mL] | MFC (Aspergillus niger) [µg/mL] | MIC (Aspergillus niger) [µg/mL] | MFC (Nannizzia gypsea) [µg/mL] | MIC (Nannizzia gypsea) [µg/mL] | also measured
O=C1C=CC(=O)N1c1ccc(Br)cc1 | > 10 | > 10 | > 10 | > 250 | 31.2 (≈ 124 µM) | 15.6 (≈ 62 µM) | 62.5 (≈ 248 µM) | 15.6 (≈ 62 µM) | 15.6 (≈ 62 µM) | 7.81 (≈ 31 µM) | 15.6 (≈ 62 µM) | 7.81 (≈ 31 µM) | 62.5 (≈ 248 µM) | 31.2 (≈ 124 µM) | 62.5 (≈ 248 µM) | 31.2 (≈ 124 µM) | 62.5 (≈ 248 µM) | 31.2 (≈ 124 µM) | 3.9 (≈ 15.5 µM) | 3.9 (≈ 15.5 µM) | MFC (Trichophyton rubrum): 3.9 µg/mL (≈ 15.5 µM); MIC (Trichophyton rubrum): 1.95 µg/mL (≈ 7.74 µM); MFC [2]: 3.9 µg/mL (≈ 15.5 µM); MIC [2]: 1.95 µg/mL (≈ 7.74 µM)
O=C1C(Cl)=C(Cl)C(=O)N1Cc1ccccc1 | > 10 | > 10 | > 10 | > 250 | 31.2 (≈ 122 µM) | 15.6 (≈ 61 µM) | 31.2 (≈ 122 µM) | 31.2 (≈ 122 µM) | 15.6 (≈ 61 µM) | 7.81 (≈ 30.5 µM) | 15.6 (≈ 61 µM) | 7.81 (≈ 30.5 µM) | 31.2 (≈ 122 µM) | 15.6 (≈ 61 µM) | 31.2 (≈ 122 µM) | 31.2 (≈ 122 µM) | 62.5 (≈ 244 µM) | 31.2 (≈ 122 µM) | 31.2 (≈ 122 µM) | 15.6 (≈ 61 µM) | MFC (Trichophyton rubrum): 15.6 µg/mL (≈ 61 µM); MIC (Trichophyton rubrum): 7.81 µg/mL (≈ 30.5 µM); MFC [2]: 15.6 µg/mL (≈ 61 µM); MIC [2]: 7.81 µg/mL (≈ 30.5 µM)
CC1=CC(=O)N(CCc2ccccc2)C1=O | > 10 | > 10 | > 10 | > 250 | 125 (≈ 581 µM) | 62.5 (≈ 290 µM) | 250 (≈ 1160 µM) | 125 (≈ 581 µM) | 62.5 (≈ 290 µM) | 31.2 (≈ 145 µM) | 62.5 (≈ 290 µM) | 31.2 (≈ 145 µM) | 31.2 (≈ 145 µM) | 31.2 (≈ 145 µM) | 250 (≈ 1160 µM) | 62.5 (≈ 290 µM) | 250 (≈ 1160 µM) | 62.5 (≈ 290 µM) | 7.81 (≈ 36.3 µM) | 3.9 (≈ 18.1 µM) | MFC (Trichophyton rubrum): 15.6 µg/mL (≈ 72.6 µM); MIC (Trichophyton rubrum): 7.81 µg/mL (≈ 36.3 µM); MFC [2]: 62.5 µg/mL (≈ 290 µM); MIC [2]: 31.2 µg/mL (≈ 145 µM)
CCCCN1C(=O)C=CC1=O | > 10 | > 10 | > 10 | > 250 | 15.6 (≈ 102 µM) | 3.9 (≈ 25.5 µM) | 3.9 (≈ 25.5 µM) | 3.9 (≈ 25.5 µM) | 1.95 (≈ 12.7 µM) | 1.95 (≈ 12.7 µM) | 7.81 (≈ 51 µM) | 3.9 (≈ 25.5 µM) | 1.95 (≈ 12.7 µM) | 1.95 (≈ 12.7 µM) | 7.81 (≈ 51 µM) | 1.95 (≈ 12.7 µM) | 3.9 (≈ 25.5 µM) | 3.9 (≈ 25.5 µM) | 3.9 (≈ 25.5 µM) | 3.9 (≈ 25.5 µM) | MFC (Trichophyton rubrum): 1.95 µg/mL (≈ 12.7 µM); MIC (Trichophyton rubrum): 1.95 µg/mL (≈ 12.7 µM); MFC [2]: 3.9 µg/mL (≈ 25.5 µM); MIC [2]: 1.95 µg/mL (≈ 12.7 µM)
CC1=CC(=O)N(CCCCc2ccccc2)C1=O | > 10 | > 10 | > 10 | > 250 | 125 (≈ 514 µM) | 62.5 (≈ 257 µM) | 125 (≈ 514 µM) | 62.5 (≈ 257 µM) | 62.5 (≈ 257 µM) | 31.2 (≈ 128 µM) | 62.5 (≈ 257 µM) | 31.2 (≈ 128 µM) | 62.5 (≈ 257 µM) | 31.2 (≈ 128 µM) | 125 (≈ 514 µM) | 62.5 (≈ 257 µM) | 125 (≈ 514 µM) | 62.5 (≈ 257 µM) | 15.6 (≈ 64.2 µM) | 3.9 (≈ 16 µM) | MFC (Trichophyton rubrum): 15.6 µg/mL (≈ 64.2 µM); MIC (Trichophyton rubrum): 3.9 µg/mL (≈ 16 µM); MFC [2]: 31.2 µg/mL (≈ 128 µM); MIC [2]: 31.2 µg/mL (≈ 128 µM)
CN1C(=O)C=CC1=O | > 10 | > 10 | > 10 | > 250 | 125 (≈ 1130 µM) | 62.5 (≈ 563 µM) | 62.5 (≈ 563 µM) | 31.2 (≈ 281 µM) | 15.6 (≈ 141 µM) | 7.81 (≈ 70.3 µM) | 62.5 (≈ 563 µM) | 15.6 (≈ 141 µM) | 62.5 (≈ 563 µM) | 15.6 (≈ 141 µM) | 31.2 (≈ 281 µM) | 15.6 (≈ 141 µM) | 15.6 (≈ 141 µM) | 7.81 (≈ 70.3 µM) | 7.81 (≈ 70.3 µM) | 7.81 (≈ 70.3 µM) | MFC (Trichophyton rubrum): 15.6 µg/mL (≈ 141 µM); MIC (Trichophyton rubrum): 3.9 µg/mL (≈ 35.1 µM); MFC [2]: 15.6 µg/mL (≈ 141 µM); MIC [2]: 7.81 µg/mL (≈ 70.3 µM)
O=C1C=CC(=O)N1c1ccc(I)cc1 | > 10 | > 10 | > 10 | > 250 | 62.5 (≈ 209 µM) | 31.2 (≈ 104 µM) | 62.5 (≈ 209 µM) | 31.2 (≈ 104 µM) | 7.81 (≈ 26.1 µM) | 7.81 (≈ 26.1 µM) | 15.6 (≈ 52.3 µM) | 7.81 (≈ 26.1 µM) | 125 (≈ 418 µM) | 62.5 (≈ 209 µM) | 125 (≈ 418 µM) | 62.5 (≈ 209 µM) | 125 (≈ 418 µM) | 62.5 (≈ 209 µM) | 7.81 (≈ 26.1 µM) | 3.9 (≈ 13 µM) | MFC (Trichophyton rubrum): 7.81 µg/mL (≈ 26.1 µM); MIC (Trichophyton rubrum): 3.9 µg/mL (≈ 13 µM); MFC [2]: 7.81 µg/mL (≈ 26.1 µM); MIC [2]: 3.9 µg/mL (≈ 13 µM)
